Assay outcomes (PubChem)
Hits are enriched below; roughly 2% of the tested compounds scored in any of these assays.
Rev-erbA mod: modulates human Rev-erb alpha binding to DNA. Rev-erbα–FITC-DNA binding, fluorescence polarization, 90 min. activity, % at 10 µM. actives 0.79% (n = 370,000). AID 1259318;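 active = activity above about 14%, limit read from the data; passing the limit was not always enough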;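 note: 0% = DMSO wells with 35 nM protein and 100% = DMSO wells with 750 nM protein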
Neddylation inh: inhibitors of human cullin neddylation. P61081+Q13564. TR-FRET cullin neddylation, biochemical. calls only at 25 µM. actives 0.58% (n = 360,000). AID 651699; in the data active = inhibition above about 36%
Target sequence (P61081 whole entry, looked up): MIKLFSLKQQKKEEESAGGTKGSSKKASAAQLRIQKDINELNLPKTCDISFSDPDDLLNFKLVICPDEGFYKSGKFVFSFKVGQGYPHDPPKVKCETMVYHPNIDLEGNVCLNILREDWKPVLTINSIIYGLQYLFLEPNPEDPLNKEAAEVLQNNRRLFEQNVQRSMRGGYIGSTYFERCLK
Target sequence (Q13564 whole entry, looked up): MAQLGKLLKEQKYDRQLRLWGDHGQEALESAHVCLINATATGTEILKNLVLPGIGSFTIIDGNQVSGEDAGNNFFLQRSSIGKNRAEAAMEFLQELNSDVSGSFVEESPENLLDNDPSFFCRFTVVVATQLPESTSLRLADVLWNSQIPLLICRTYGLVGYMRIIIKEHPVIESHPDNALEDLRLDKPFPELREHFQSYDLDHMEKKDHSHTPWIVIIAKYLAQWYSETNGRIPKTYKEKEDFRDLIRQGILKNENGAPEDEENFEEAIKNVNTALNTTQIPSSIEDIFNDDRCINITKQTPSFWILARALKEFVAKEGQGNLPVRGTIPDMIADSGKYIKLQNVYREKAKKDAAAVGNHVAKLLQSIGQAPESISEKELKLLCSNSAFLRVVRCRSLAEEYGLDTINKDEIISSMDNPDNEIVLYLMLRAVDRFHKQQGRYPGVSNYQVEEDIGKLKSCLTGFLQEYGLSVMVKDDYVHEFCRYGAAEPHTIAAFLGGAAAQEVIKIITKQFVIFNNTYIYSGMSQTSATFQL
NR2E3 ag-1: human photoreceptor-specific nuclear receptor agonism | CHO-S Gal4-NCOR/VP16-NR2E3 two-hybrid, luciferase | inhibition of corepressor binding, % at 3.98 µM | actives 0.35% (n = 360,000);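 active = inhibition above the mean of all tested compounds plus 3 SD, cut at about 70% in these data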;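 note: 0% = DMSO with NR2E3 transfected cells and 100% = cells lacking NR2E3 construct; higher means lower luciferase signal from less NR2E3 corepressor binding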
PG9 Ab binder: binds the HIV-1 gp120 antibody PG9; TR-FRET gp120-PG9 antibody binding; inhibition, % at 6.7 µM; actives 0.43% (n = 360,000); AID 624416; in the data active = inhibition above about 8.5%
NR2E3 ag-2: NR2E3 (human) agonism | Q9Y5X4 | GST-NR2E3/biotin-RetCOR TR-FRET, 1536-well | inhibition of corepressor binding, % at 4.78 µM | actives 0.12% (n = 320,000) | AID 2300;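 active = percent inhibition above the cutoff of mean plus 3 SD of all tested compounds, set per screening campaign, cut at about 20% in these data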;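 note: 0% = DMSO wells and 100% = biotin wells as full block of FRET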
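system = GST-tagged NR2E3 plus biotinylated RetCOR corepressor | input = 1.35 nM GST-NR2E3 | also added = 7 nM biotin-RetCOR | schedule = 5 h incubation at 4 °C | measured by = TR-FRET with europium anti-GST and streptavidin-D2, 340 nm excitation | read-out = percent loss of FRET ratio relative to control wells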
Starred values were filed as active, the others as inactive; i = inactive; · = no result given; + = active, no number.

SMILES | Rev-erbA mod | Neddylation inh | NR2E3 ag-1 | PG9 Ab binder | NR2E3 ag-2
COCCNC(=O)CSc1nc(-c2ccc(OC)c(OC)c2)cc(C(F)(F)F)n1 | -2 | + | -12 | 1 | 4
COc1cc2nc(Nc3ccc(C)c(Cl)c3)nc(N)c2cc1OC | 2 | + | -16 | -3 | -1
CC(C)S(=O)(=O)N[C@@H]1c2cc3c(cc2[C@H](c2ccccc2)[C@H]1C)OCO3 | 0 | · | · | -1 | ·
CCCCOCCCNC(=O)C[C@@H]1C[C@@]2(C(=O)OCC)CCC=C2N(Cc2ccccc2)C1=O | -7 | i | -6 | 0 | ·
COc1ccc(/C=C/c2ccc(=O)n(Cc3ccccc3)n2)cc1 | -1 | + | -10 | -2 | 2
COc1ccc(N2C(=O)c3ccccc3NC23CCCCC3)cc1 | 5 | + | -145 | 0 | -2
Cn1c(/C(C#N)=C(\O)c2cc(Cl)sc2Cl)nc2ccccc21 | -7 | i | -13 | 2 | -2
COc1cccc(CN(C)C(=O)c2cccc(OCc3ccccc3)c2)c1 | 8 | i | -13 | -1 | 2
Cc1[nH]c2ccccc2c1C(=O)C(C)OC(=O)c1ccccc1NCCO (centres undefined) | -2 | + | -51 | 4 | -5
COCCCNC(=O)C[C@H]1C[C@@]2(C(=O)OC)C(=C[C@H](C3CCCC3)O[C@@H]2C)N(Cc2ccc(Cl)cc2Cl)C1=O | 3 | · | · | · | ·
CN(C(=O)c1sc2nc(N3CCOCC3)c3c(c2c1N)CCCC3)c1ccccc1 | 0 | i | -2 | 2 | 7
COCc1cc(C)nc2sc(C(=O)OC)c(N)c12 | -2 | + | -25 | 0 | 3
Cc1csc(NC(=O)c2cc(=O)[nH]c3ccc(S(=O)(=O)N4CCOCC4)cc23)n1 | -5 | + | 11 | 0 | 1
CCCC(=O)N(C1CC(C)C(C#N)(C#N)C1(C#N)C#N)N(C)C (centres undefined) | -2 | + | -6 | 0 | -5
CSc1cccc2sc(NC(=O)C3=COCCO3)nc12 | 5 | + | -52 | -1 | -1
CCCCCc1ccc(S(=O)(=O)NCCc2ccncc2)cc1 | 1 | i | 88* | 0 | 2
Cc1cc(C)n(-c2nc(NC(C)C)nc(NC(C)C)n2)n1 | -6 | i | 81* | -2 | 2
CCCCN(CC)Cc1c(O)ccc2c(-c3ccccc3)cc(=O)oc12 | 1 | + | 15 | 1 | 2
Cc1ccc(-c2nn3c(C)nnc3s2)cc1NC(=O)c1ccc(-c2cccc(Cl)c2)o1 | -8 | i | 5 | -2 | ·
Cc1ccccc1NC(=O)Cc1nc(COC(=O)c2nccnc2N)cs1 | 3 | i | -15 | 0 | ·
CC(C)n1ncc2c(C(=O)NCC(=O)Nc3ccccc3Br)cc(C3CC3)nc21 | · | + | -1 | · | 5
COc1cc(N/N=C/c2ccc(N(C)C)cc2)ncn1 | -5 | + | -133 | -14 | -1
O=C(NC1CCCN(Cc2ccc(Cl)cc2)C1)c1cnc2ccccn2c1=O (centres undefined) | 3 | + | 14 | 0 | 1
Cc1ccc(NC(=O)CSc2nnc(-c3cccnc3)n2Cc2ccco2)cc1C | 3 | · | · | · | ·
Cc1ccc(OCC(=O)NC(=S)Nc2ccc3c4c(cccc24)CC3)cc1 | 11 | i | -9 | 1 | 6
SMILES | Rev-erbA mod | Neddylation inh | NR2E3 ag-1 | PG9 Ab binder | NR2E3 ag-2
Nc1cc(Cl)ccc1C(=O)OCC(=O)NCc1cccs1 | 1 | + | 5 | 2 | ·
C[C@@H]1CC=C[C@H]2[C@H]1C(=O)N(Cc1ccccc1)[C@H]2c1ccc(/C=C/c2ccccc2)cc1F | 2 | + | -37 | 0 | 4
COc1ccc(/C=C2\CCCC3C2=NN(C(=O)CSc2n[nH]c(N)n2)C3c2ccc(OC)cc2)cc1 (centres undefined) | -2 | + | -13 | 1 | 0
CCNC(=S)N(CCN(C)C)Cc1cc2cc3c(cc2[nH]c1=O)OCO3 | 0 | + | -29 | 0 | 6
COc1ccc(-c2cc(C(=O)OCC(=O)NC3CC3)c3ccccc3n2)cc1 | -5 | + | -69 | -1 | 3
Cc1noc(C)c1CSc1nc2ccccc2[nH]1 | -2 | i | -12 | 1 | 3
Cc1ccc(-c2ccc3nnc(SCC(N)=O)n3n2)cc1 | -4 | · | 12 | 1 | 6
CCOc1ccc(-n2c(SCc3nc4ccccc4[nH]3)nnc2-c2cccc(Cl)c2)cc1 | -2 | · | · | · | ·
Cc1ccc(S(=O)(=O)N2CCCC2c2cccc3[nH]cc(C)c23)cc1 (centres undefined) | 11 | · | · | · | ·
COc1ccc2sc(-c3ccc(SC)cc3)c(C#CCO)c2c1 | -1 | + | -31 | 1 | ·
CCOC(=O)c1ccc(Nc2nc(N)c3cc(OC)c(OC)cc3n2)cc1 | · | + | -5 | · | -1
Cc1c(CCC(=O)NCCCn2ccnc2)c(=O)oc2cc3occ(C(C)(C)C)c3cc12 | -1 | + | 0 | -1 | 2
CC1CC(=O)c2cnc(Nc3ccccc3)nc2C1 (centres undefined) | -4 | + | -111 | 0 | -2
c1ccc(-c2nc3ccccn3c2-c2ccccc2)cc1 | 3 | + | 18 | -1 | -2
CN1CCN(c2nc(N3CCN(CCO)CC3)nc3ccccc23)CC1 | 2 | + | -9 | 1 | 1
COc1ccc2oc(C(=O)OCC(=O)N(C)C3CCCCC3)c(C)c2c1 | -1 | + | -19 | 0 | 4
CCCCOc1ccc(C(=O)NCC(=O)N2CCN(C/C=C/c3ccccc3)CC2)cc1 | -5 | i | 29 | 0 | ·
CC(C)(C)c1ccc(/C=C(\c2nc3ccccc3[nH]2)S(=O)(=O)c2ccccc2)cc1 | · | i | 81* | · | 1
O=C(c1ccc(-c2ccccc2)cc1)c1ccc([N+](=O)[O-])cc1 | · | · | · | · | 0
Cc1ccc(Cn2cc(CN3[C@H](Cc4ccccc4)COc4cc(Br)ccc4S3(=O)=O)nn2)cc1 | -7 | · | · | · | ·
CCN(CC)c1ccc(/C=N/NC(=O)c2ccc3nc[nH]c3c2)c(O)c1 | · | + | -10 | · | 1
CSc1ccc(CN2CCC(C)(Oc3cccc(F)c3)C2)cc1 (centres undefined) | 5 | i | -25 | 1 | ·
O=C(Nc1ccc2oc(-c3cccnc3)nc2c1)c1ccco1 | -25 | · | -68 | -1 | 4
Cc1cc(Br)c2nc(-c3ccc(Cl)cc3)c(Cc3cccc(Cl)c3)n2c1 | 3 | · | · | 7 | ·
Cc1ccc(Oc2ccc(S(=O)(=O)N3CCOCC3)cc2C(N)=O)c(-n2nc3ccccc3n2)c1 | 1 | + | -22 | -1 | 0
CCOC(=O)C(=CNc1ccc2c(c1)nnn2-c1ccc(Cl)cc1)C(=O)OCC | -5 | + | -23 | -2 | -2
OC(c1ccc(Cl)c(F)c1)c1ncc(-c2cccc3ccccc23)[nH]1 (centres undefined) | 0 | i | 6 | -2 | ·
CCc1nc2ccc(C(=O)NCCCN3CCCC3=O)cn2c1N(C)C(=O)COc1ccccc1 | -1 | i | -5 | -1 | ·
CC1(C)[C@H]2CC[C@]1(C)C(=O)C2 | -1 | · | · | · | ·
Cc1ccc2[nH]c(=O)c(CN(C)C(=O)c3cccs3)cc2c1 | 5 | i | -15 | -2 | 1
